Measured values published in ChEMBL document CHEMBL1140497, “The molecular pruning of a phosphoramidate peptidomimetic inhibitor of prostate-specific membrane antigen” (Bioorg Med Chem, 2007).

How the values were obtained:
[1] = molecular target: Glutamate carboxypeptidase 2 (Homo sapiens, UniProt Q04609); experiment: Inhibition of PSMA
How it was run: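 Purified PSMA in 50 mM Tris pH 7.4, diluted to give 15–20% substrate conversion without inhibitor. Substrate PAB-Glu-γ-Glu at 10 μM final. Five serial inhibitor dilutions spanning 10–90% inhibition. 15 min at 37 °C with shaking. Stopped with methanolic TFA, buffered with K2HPO4, centrifuged. Supernatant quantified by HPLC; IC50 calculated.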

[2] = system: prostate-specific antigen; experiment: Half life at pH 6.8 in presence of prostate-specific antigen; type: ADME; conditions: prostate-specific antigen (enzyme incubation)

Sequence of Glutamate carboxypeptidase 2 (Q04609 whole entry): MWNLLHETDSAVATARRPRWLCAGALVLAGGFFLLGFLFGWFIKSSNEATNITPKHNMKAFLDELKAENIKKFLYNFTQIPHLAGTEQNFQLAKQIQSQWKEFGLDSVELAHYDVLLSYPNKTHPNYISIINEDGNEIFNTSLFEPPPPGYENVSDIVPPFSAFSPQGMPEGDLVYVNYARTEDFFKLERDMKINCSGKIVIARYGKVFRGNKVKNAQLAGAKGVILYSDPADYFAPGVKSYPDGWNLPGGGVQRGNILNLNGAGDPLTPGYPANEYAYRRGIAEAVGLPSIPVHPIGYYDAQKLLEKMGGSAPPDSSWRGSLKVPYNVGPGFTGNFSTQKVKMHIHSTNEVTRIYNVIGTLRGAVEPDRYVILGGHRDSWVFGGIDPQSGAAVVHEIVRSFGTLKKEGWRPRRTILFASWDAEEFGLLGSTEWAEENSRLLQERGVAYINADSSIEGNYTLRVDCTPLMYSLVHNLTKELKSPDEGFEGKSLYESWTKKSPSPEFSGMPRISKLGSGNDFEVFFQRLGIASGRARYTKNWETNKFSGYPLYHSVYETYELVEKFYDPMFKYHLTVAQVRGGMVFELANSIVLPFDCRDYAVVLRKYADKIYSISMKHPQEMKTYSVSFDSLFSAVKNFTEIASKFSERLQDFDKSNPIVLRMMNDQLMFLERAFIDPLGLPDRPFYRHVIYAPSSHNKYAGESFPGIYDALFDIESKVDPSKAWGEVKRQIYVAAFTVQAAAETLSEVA

## O=C(O)CC[C@H](NP(=O)(O)O)C(=O)O [listing 1 of 2 here]
[1]
  IC50: 2.3 nM

## CN(C(=O)c1ccccc1)[C@@H](COP(=O)(O)N[C@@H](CCC(=O)O)C(=O)O)C(=O)O
[1]
  IC50: 55 nM

## CN(CCOP(=O)(O)N[C@@H](CCC(=O)O)C(=O)O)C(=O)c1ccccc1
[1]
  IC50: 280 nM

## O=C(O)CC[C@H](NP(=O)(O)OC[C@@H](NC(=O)c1ccccc1)C(=O)O)C(=O)O
[1]
  IC50: 700 nM

## O=C([O-])CC[C@H](NP(=O)([O-])OC[C@H](NC(=O)c1ccccc1)C(=O)[O-])C(=O)[O-].[K+].[K+].[K+].[K+]
[1]
  IC50: 35 nM
[2]
  half-life: 6.8 h

## O=C(O)CC[C@H](NP(=O)(O)O)C(=O)O [listing 2 of 2 here]
[1]
  IC50: 0.86 nM

## O=C(O)CC[C@H](OP(=O)(O)O)C(=O)O
[1]
  IC50: 15 nM

## O=C(O)CC[C@H](NP(=O)(O)OCC(CCc1ccccc1)C(=O)O)C(=O)O (stereo partly specified)
[1]
  IC50: 790 nM

## O=C(O)CC[C@H](NP(=O)(O)OCCCCc1ccccc1)C(=O)O
[1]
  IC50: 180 nM

## O=C(O)CC[C@H](NP(=O)(O)OCCNC(=O)c1ccccc1)C(=O)O
[1]
  IC50: 1800 nM
